Test results taken from ChEMBL document CHEMBL4270541, “Synthesis and antimicrobial evaluation of amino sugar-based naphthoquinones and isoquinoline-5,8-diones and their halogenated compounds” (Eur J Med Chem, 2018).

Assays:
Escherichia coli = test: Antimicrobial activity against Escherichia coli INCQS 00033 ATCC 25922 assessed as zone of inhibition at 5 mg/ml after 18 to 24 hrs by disc diffusion method; format: functional; conditions: ATCC 25922 INCQS 00033, read-out: IZ
Proteus mirabilis = test: Antimicrobial activity against Proteus mirabilis INCQS 00095 ATCC 15290 assessed as zone of inhibition at 5 mg/ml after 18 to 24 hrs by disc diffusion method; format: functional; conditions: read-out: IZ
Klebsiella pneumoniae = test: Antimicrobial activity against Klebsiella pneumoniae INCQS 00083 ATCC 4352 assessed as zone of inhibition at 5 mg/ml after 18 to 24 hrs by disc diffusion method; format: functional; conditions: read-out: IZ
Pseudomonas aeruginosa = test: Antimicrobial activity against Pseudomonas aeruginosa INCQS 00099 ATCC 27853 assessed as zone of inhibition at 5 mg/ml after 18 to 24 hrs by disc diffusion method; format: functional; conditions: read-out: IZ
Enterococcus faecalis = test: Antimicrobial activity against Enterococcus faecalis INCQS 00234 ATCC 29212 assessed as zone of inhibition at 5 mg/ml after 18 to 24 hrs by disc diffusion method; format: functional; conditions: ATCC 29212 INCQS 00234, read-out: IZ
Staphylococcus aureus [1] = test: Antimicrobial activity against Staphylococcus aureus INCQS 00015 ATCC 25923 assessed as zone of inhibition at 5 mg/ml after 18 to 24 hrs by disc diffusion method; format: functional; conditions: read-out: IZ
[2] = system: Staphylococcus epidermidis; test: Antimicrobial activity against Staphylococcus epidermidis INCQS 00016 ATCC 12228 assessed as zone of inhibition at 5 mg/ml after 18 to 24 hrs by disc diffusion method; format: functional; conditions: ATCC 12228 INCQS 00016, read-out: IZ
Staphylococcus simulans = test: Antimicrobial activity against Staphylococcus simulans INCQS 00254 ATCC 27851 assessed as zone of inhibition at 5 mg/ml after 18 to 24 hrs by disc diffusion method; format: functional; conditions: read-out: IZ
Staphylococcus aureus [3] = test: Antimicrobial activity against methicillin-resistant Staphylococcus aureus BMB9393 assessed as zone of inhibition at 5 mg/ml after 18 to 24 hrs by disc diffusion method; format: functional; conditions: read-out: IZ
[4] = Hemolytic activity against human erythrocytes assessed as hemolysis at 200 ug/ml after 3 hrs by spectrophotometric analysis relative to control; format: ADME, cell-based, Erythrocyte; conditions: read-out: Activity
Summary of the method: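 Erythrocytes collected in citrate tubes, washed three times with PBS pH 7.4 by centrifugation and resuspended in PBS. Incubated with compounds at 200 µg/mL for 3 h at 37°C. Released hemoglobin was read in the supernatant at 545 nm against 1% Triton X-100 (complete lysis) and 1% DMSO (negative control). Below 10% hemolysis was taken as hemocompatible. Three independent experiments.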

SMILES	zone of inhibition at 5000 µg/mL (Escherichia coli)	zone of inhibition at 5000 µg/mL (Proteus mirabilis)	zone of inhibition at 5000 µg/mL (Klebsiella pneumoniae)	zone of inhibition at 5000 µg/mL (Pseudomonas aeruginosa)	zone of inhibition at 5000 µg/mL (Enterococcus faecalis)	zone of inhibition at 5000 µg/mL (Staphylococcus aureus [1])	zone of inhibition at 5000 µg/mL [2]	zone of inhibition at 5000 µg/mL (Staphylococcus simulans)	zone of inhibition at 5000 µg/mL (Staphylococcus aureus [3])	hemolysis at 3 h, 200 ug/ml [4]
O=C(O)c1cn(C2CC2)c2cc(N3CCNCC3)c(F)cc2c1=O [CIPROFLOXACIN]	35 mm	28 mm	27 mm	36 mm						
COC(=O)c1c(C)nc(C)c2c1C(=O)C(Cl)=C(NC[C@H]1O[C@@H](OC)[C@@H]3OC(C)(C)O[C@@H]31)C2=O	0 mm	0 mm	0 mm	0 mm	0 mm	0 mm	0 mm	0 mm	0 mm	< 10%
COC(=O)c1c(C)nc(C)c2c1C(=O)C=C(NC[C@H]1O[C@@H](OC)[C@@H]3OC(C)(C)O[C@@H]31)C2=O	0 mm	0 mm	0 mm	0 mm	0 mm	0 mm	0 mm	0 mm	0 mm	< 10%
COC(=O)c1c(C)nc(C)c2c1C(=O)C=C(N)C2=O	0 mm	0 mm	0 mm	0 mm	0 mm	0 mm	0 mm	0 mm	0 mm	< 10%
COC(=O)c1c(C)nc(C)c2c1C(=O)C(Br)=C(NC[C@H]1O[C@@H]3OC(C)(C)O[C@@H]3[C@H]3OC(C)(C)O[C@H]31)C2=O	0 mm	0 mm	0 mm	0 mm	0 mm	0 mm	0 mm	0 mm	0 mm	< 10%
CC1(C)O[C@H]2[C@@H](O1)[C@@H](CNC1=C(Br)C(=O)c3ccccc3C1=O)O[C@@H]1OC(C)(C)O[C@@H]12	0 mm	0 mm	0 mm	0 mm	0 mm	0 mm	0 mm	0 mm	0 mm	10.1 to 14.4%
COC(=O)c1c(C)nc(C)c2c1C(=O)C(Cl)=C(NC[C@H]1O[C@@H]3OC(C)(C)O[C@@H]3[C@H]3OC(C)(C)O[C@H]31)C2=O	0 mm	0 mm	0 mm	0 mm	0 mm	0 mm	0 mm	0 mm	0 mm	< 10%
CC1(C)O[C@H]2O[C@H](CNC3=CC(=O)c4ccccc4C3=O)[C@H](O)[C@H]2O1	0 mm	0 mm	0 mm	0 mm	0 mm	0 mm	0 mm	0 mm	0 mm	< 10%
CC1(C)O[C@H]2[C@@H](O1)[C@@H](CNC1=CC(=O)c3ccccc3C1=O)O[C@@H]1OC(C)(C)O[C@@H]12	0 mm	0 mm	0 mm	0 mm	0 mm	0 mm	0 mm	0 mm	0 mm	< 10%
CO[C@@H]1O[C@H](CNC2=CC(=O)c3ccccc3C2=O)[C@H]2OC(C)(C)O[C@@H]12	0 mm	0 mm	0 mm	0 mm	0 mm	0 mm	0 mm	0 mm	0 mm	< 10%
